Test results as given in ChEMBL document CHEMBL4825702, “5-Aminonaphthalene derivatives as selective nonnucleoside nuclear receptor binding SET domain-protein 2 (NSD2) inhibitors for the treatment of multiple myeloma” (Eur J Med Chem, 2021).
Active and inactive are the calls of the source. No cut-off for these calls is given here.

Legend:
[1] = Half life in CD-1 mouse at 2 mg/kg, iv measured up to 24 hrs by LC-MS/MS; assay type: ADME, organism-based; conditions: in vivo
Method in brief: (§1)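 CD-1 mice given a single 2 mg/kg dose i.p. or i.v. (n = 3 per group). Blood sampled at 0, 0.083, 0.25, 0.5, 1, 2, 4, 6, 8 and 24 h and centrifuged for plasma, with internal standard added. Plasma deproteinized with methanol/acetonitrile (1:1), supernatant diluted with acetonitrile/water, and compound measured by LC/MS/MS.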

[2] = MRT in CD-1 mouse at 2 mg/kg, ip measured up to 24 hrs by LC-MS/MS; assay type: ADME, organism-based; conditions: in vivo
Method in brief: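 CD-1 mice dosed at 2 mg/kg i.p. or i.v., n = 3 per group. Blood sampled at 0, 0.083, 0.25, 0.5, 1, 2, 4, 6, 8 and 24 h and spun for plasma. Internal standard added, deproteinized with methanol/acetonitrile (1:1), supernatant diluted and analysed by LC/MS/MS.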

RS4-11 [3] = assay: cells; conditions: Homo sapiens, RS4-11, 72 h, read-out: Activity
RS4-11 [4] = assay: Antitumor activity against human RS4-11 cells xenografted in SCID mouse assessed as tumor growth inhibition at 25 mg/kg, ip qd administered consecutively for 21 days relative to control; conditions: RS4-11, ip, 504 h, read-out: TGI
[5] = biological target: Histone-lysine N-methyltransferase SETD2 (Homo sapiens, UniProt Q9BYW2); assay: Inhibition of SETD2 (unknown origin) using SAM as substrate preincubated for 10 mins followed by substrate addition measured after 4 hrs by AlphaLISA method
KMS-11 [6] = assay: Antiproliferative activity against human KMS-11 cells assessed as reduction in cell viability incubated for 6 days by CCK8 assay; conditions: KMS-11, 6 days
[7] = AUC in CD-1 mouse at 2 mg/kg, ip measured up to 24 hrs by LC-MS/MS; assay type: ADME, organism-based; design: route intraperitoneal, dose 2 mg/kg, time <=24; conditions: in vivo; method in brief: as §1
WSUDLCL2 = assay: Antiproliferative activity against human WSUDLCL2 cells assessed as reduction in cell viability incubated for 6 days by CCK8 assay
Pfeiffer = assay: Antiproliferative activity against human Pfeiffer cells assessed as reduction in cell viability incubated for 6 days by CCK8 assay
[8] = biological target: Protein arginine N-methyltransferase 5 (Homo sapiens, UniProt O14744); assay: Inhibition of PRMT5 (unknown origin) using SAM as substrate preincubated for 10 mins followed by substrate addition measured after 4 hrs by AlphaLISA method
[9] = biological target: Histone-lysine N-methyltransferase 2B (Homo sapiens, UniProt Q9UMN6); assay: Inhibition of MLL4 (unknown origin) using SAM as substrate preincubated for 10 mins followed by substrate addition measured after 4 hrs by HTRF method
Method in brief: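 HTRF assay: inhibitor plus enzyme preincubated 10 min at room temperature, then peptide/SAM mix added and incubated at room temperature. Antibody and SA-XL665 detection mix added for 1 h in subdued light. Emission read at 665 and 620 nm; IC50 from two separate experiments.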

KARPAS-422 = assay: Antiproliferative activity against human KARPAS-422 cells assessed as reduction in cell viability incubated for 6 days by CCK8 assay
RS4-11 [10] = assay: Antiproliferative activity against human RS4-11 cells assessed as reduction in cell viability incubated for 6 days by CCK8 assay; conditions: RS4-11, 6 days
RS4-11 [11] = assay: Antiproliferative activity against human RS4-11 cells assessed as reduction in cell viability incubated for 6 days by CCK8 assay; assay type: functional, cell-based; conditions: dose 1-100 µM, time 6.0 day
Method in brief: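 Cells seeded in triplicate at 6000–20000 per well and left 24 h, then exposed to increasing concentrations for a further 6 days. Viability read with CCK-8 and growth IC50 derived from the dose–response.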

[12] = AUC in CD-1 mouse at 2 mg/kg, iv measured up to 24 hrs by LC-MS/MS; assay type: ADME, organism-based; design: route intravenous, dose 2 mg/kg, time <=24; conditions: in vivo; method in brief: as §1
RS4-11 [13] = assay: Induction of apoptosis in human RS4-11 cells incubated for 72 hrs by annexin-V/FITC and propidium iodide staining based flow cytometry analysis; assay type: functional, cell-based; conditions: dose 5-10 µM
[14] = Clearance in CD-1 mouse at 2 mg/kg, iv measured up to 24 hrs by LC-MS/MS; assay type: ADME, organism-based; conditions: in vivo
Method in brief: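 CD-1 mice given a single 2 mg/kg i.v. dose (n = 3). Plasma collected at 0–24 h (0.083, 0.25, 0.5, 1, 2, 4, 6, 8, 24 h), deproteinized with methanol/acetonitrile 1:1 and analysed by LC/MS/MS. Clearance derived from the plasma concentration–time data.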

KMS-11 [15] = assay: cells; conditions: Homo sapiens, KMS-11, 72 h, read-out: Activity
KMS-11 [16] = assay: cells; conditions: Homo sapiens, KMS-11, 72 h, read-out: Activity; remark: listed apart in the source
[17] = biological target: Histone-lysine N-methyltransferase, H3 lysine-36 specific (Homo sapiens, UniProt Q96L73); assay: Inhibition of NSD1 (unknown origin) using SAM as substrate preincubated for 10 mins followed by substrate addition measured after 4 hrs by AlphaLISA method
[18] = biological target: Histone-lysine N-methyltransferase NSD2 (Homo sapiens, UniProt O96028, E1009K); assay: Inhibition of NSD2 E1009K mutant (unknown origin) using SAM as substrate preincubated for 10 mins followed by substrate addition measured after 4 hrs by AlphaLISA method
OPM-2 = assay: Antiproliferative activity against human OPM-2 cells assessed as reduction in cell viability incubated for 6 days by CCK8 assay
[19] = biological target: Protransforming growth factor alpha (Homo sapiens) (UniProt P01135); assay: Inhibition of TGFA transcriptional activity in human KMS-11 cells assessed as reduction in H3K36 methylation at 10 uM measured after 72 hrs by chip q-PCR analysis; assay type: cell-based
Method in brief: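 KMS11 cells treated with test agent or DMSO. ChIP with magnetic-bead enzymatic chromatin IP kit using anti-H3K36me2, anti-histone H3 and IgG control antibodies. H3K36me2 quantified by qPCR with primers spanning the promoter regions of TGFA, MET, PAK1 and RRAS2.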

Jurkat = assay: Antiproliferative activity against human Jurkat cells assessed as reduction in cell viability incubated for 6 days by CCK8 assay

Chain of Protransforming growth factor alpha (Homo sapiens) (P01135 whole entry): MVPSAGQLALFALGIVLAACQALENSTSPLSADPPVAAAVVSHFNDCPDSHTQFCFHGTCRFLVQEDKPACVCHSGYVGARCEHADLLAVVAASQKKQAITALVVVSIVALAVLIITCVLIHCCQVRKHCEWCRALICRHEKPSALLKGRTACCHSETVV
Chain of Protein arginine N-methyltransferase 5 (O14744 whole entry): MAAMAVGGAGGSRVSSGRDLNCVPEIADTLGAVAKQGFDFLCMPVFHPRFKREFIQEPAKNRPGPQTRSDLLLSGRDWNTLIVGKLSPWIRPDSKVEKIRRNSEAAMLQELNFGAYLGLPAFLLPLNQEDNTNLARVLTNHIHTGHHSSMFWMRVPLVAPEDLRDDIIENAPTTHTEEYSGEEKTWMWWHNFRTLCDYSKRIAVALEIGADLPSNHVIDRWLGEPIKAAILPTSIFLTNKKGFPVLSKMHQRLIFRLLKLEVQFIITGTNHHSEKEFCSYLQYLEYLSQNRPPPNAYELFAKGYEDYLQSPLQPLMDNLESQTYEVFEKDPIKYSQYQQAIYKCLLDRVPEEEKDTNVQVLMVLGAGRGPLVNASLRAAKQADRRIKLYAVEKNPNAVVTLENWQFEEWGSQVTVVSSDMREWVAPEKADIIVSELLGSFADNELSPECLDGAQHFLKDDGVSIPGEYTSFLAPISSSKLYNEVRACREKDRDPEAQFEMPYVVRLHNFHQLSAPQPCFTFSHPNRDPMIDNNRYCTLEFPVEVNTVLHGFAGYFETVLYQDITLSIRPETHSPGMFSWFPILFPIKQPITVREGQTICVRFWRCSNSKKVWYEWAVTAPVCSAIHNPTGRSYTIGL
Chain of Histone-lysine N-methyltransferase, H3 lysine-36 specific (Q96L73 whole entry): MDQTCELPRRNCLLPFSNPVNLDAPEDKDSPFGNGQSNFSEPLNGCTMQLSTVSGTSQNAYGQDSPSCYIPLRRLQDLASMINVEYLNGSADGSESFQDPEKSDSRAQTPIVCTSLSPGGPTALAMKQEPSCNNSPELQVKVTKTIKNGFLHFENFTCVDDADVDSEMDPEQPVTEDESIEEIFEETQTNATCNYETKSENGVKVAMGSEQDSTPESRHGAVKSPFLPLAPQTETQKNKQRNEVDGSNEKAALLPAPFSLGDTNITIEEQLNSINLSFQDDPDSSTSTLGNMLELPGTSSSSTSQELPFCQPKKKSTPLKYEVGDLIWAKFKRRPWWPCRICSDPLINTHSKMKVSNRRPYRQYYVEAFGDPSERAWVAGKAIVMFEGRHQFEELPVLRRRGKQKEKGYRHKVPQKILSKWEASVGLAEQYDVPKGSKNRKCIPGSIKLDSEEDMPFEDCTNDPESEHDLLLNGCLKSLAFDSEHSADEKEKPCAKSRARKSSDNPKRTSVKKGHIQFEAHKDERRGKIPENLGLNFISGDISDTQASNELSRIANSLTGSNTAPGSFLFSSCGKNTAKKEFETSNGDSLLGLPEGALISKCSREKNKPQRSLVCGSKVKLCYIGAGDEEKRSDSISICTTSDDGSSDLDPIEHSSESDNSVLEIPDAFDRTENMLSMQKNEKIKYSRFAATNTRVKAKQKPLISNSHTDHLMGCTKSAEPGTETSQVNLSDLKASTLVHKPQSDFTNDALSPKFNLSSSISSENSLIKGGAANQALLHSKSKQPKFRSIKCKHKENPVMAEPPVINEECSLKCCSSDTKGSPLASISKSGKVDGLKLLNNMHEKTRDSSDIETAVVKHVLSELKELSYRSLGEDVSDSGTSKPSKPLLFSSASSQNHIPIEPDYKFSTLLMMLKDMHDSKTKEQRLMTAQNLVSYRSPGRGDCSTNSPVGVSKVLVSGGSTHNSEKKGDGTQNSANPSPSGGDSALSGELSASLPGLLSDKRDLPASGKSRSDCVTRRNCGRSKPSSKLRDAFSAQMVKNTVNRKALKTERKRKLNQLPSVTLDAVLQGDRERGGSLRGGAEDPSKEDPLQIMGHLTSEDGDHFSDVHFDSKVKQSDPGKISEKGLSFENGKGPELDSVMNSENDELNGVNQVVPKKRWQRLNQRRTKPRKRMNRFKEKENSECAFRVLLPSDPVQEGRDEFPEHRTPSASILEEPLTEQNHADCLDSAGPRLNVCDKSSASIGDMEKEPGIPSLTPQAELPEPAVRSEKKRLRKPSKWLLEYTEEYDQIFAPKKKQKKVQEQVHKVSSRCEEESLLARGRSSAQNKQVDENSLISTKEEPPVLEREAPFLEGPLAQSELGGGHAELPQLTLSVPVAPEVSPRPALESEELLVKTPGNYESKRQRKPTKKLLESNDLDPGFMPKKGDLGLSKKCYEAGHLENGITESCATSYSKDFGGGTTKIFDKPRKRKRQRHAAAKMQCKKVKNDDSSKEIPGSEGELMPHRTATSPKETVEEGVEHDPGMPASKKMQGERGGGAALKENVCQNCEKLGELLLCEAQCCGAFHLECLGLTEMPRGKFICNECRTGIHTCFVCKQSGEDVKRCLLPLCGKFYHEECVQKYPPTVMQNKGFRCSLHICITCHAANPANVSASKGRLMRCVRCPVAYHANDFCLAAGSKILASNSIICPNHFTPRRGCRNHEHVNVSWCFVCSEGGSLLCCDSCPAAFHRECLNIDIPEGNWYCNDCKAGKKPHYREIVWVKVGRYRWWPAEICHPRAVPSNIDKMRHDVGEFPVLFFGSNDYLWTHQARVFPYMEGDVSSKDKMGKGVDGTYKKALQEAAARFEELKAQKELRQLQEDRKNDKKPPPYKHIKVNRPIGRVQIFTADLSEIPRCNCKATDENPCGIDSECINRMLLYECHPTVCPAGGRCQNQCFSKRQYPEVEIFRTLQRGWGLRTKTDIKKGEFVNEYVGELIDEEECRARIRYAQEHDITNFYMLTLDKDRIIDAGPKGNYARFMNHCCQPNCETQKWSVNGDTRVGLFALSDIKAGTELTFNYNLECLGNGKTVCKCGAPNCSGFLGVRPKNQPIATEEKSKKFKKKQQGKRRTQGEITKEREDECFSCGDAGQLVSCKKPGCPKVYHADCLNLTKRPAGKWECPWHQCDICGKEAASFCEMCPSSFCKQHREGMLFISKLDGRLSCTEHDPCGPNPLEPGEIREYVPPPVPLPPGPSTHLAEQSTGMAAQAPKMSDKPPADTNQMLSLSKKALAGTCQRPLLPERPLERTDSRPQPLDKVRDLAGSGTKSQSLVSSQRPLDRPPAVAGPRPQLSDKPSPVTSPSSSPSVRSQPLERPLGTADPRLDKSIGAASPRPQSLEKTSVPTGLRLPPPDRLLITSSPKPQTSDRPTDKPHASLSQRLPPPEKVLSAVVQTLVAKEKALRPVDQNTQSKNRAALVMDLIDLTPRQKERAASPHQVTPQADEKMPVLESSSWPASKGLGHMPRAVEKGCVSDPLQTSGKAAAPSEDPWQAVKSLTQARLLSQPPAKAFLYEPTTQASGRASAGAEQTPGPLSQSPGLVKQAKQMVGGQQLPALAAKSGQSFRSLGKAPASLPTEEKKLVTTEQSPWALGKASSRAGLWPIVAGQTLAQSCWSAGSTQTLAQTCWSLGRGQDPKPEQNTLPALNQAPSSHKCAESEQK
Chain of Histone-lysine N-methyltransferase NSD2 (O96028 whole entry, looked up, stated change not applied): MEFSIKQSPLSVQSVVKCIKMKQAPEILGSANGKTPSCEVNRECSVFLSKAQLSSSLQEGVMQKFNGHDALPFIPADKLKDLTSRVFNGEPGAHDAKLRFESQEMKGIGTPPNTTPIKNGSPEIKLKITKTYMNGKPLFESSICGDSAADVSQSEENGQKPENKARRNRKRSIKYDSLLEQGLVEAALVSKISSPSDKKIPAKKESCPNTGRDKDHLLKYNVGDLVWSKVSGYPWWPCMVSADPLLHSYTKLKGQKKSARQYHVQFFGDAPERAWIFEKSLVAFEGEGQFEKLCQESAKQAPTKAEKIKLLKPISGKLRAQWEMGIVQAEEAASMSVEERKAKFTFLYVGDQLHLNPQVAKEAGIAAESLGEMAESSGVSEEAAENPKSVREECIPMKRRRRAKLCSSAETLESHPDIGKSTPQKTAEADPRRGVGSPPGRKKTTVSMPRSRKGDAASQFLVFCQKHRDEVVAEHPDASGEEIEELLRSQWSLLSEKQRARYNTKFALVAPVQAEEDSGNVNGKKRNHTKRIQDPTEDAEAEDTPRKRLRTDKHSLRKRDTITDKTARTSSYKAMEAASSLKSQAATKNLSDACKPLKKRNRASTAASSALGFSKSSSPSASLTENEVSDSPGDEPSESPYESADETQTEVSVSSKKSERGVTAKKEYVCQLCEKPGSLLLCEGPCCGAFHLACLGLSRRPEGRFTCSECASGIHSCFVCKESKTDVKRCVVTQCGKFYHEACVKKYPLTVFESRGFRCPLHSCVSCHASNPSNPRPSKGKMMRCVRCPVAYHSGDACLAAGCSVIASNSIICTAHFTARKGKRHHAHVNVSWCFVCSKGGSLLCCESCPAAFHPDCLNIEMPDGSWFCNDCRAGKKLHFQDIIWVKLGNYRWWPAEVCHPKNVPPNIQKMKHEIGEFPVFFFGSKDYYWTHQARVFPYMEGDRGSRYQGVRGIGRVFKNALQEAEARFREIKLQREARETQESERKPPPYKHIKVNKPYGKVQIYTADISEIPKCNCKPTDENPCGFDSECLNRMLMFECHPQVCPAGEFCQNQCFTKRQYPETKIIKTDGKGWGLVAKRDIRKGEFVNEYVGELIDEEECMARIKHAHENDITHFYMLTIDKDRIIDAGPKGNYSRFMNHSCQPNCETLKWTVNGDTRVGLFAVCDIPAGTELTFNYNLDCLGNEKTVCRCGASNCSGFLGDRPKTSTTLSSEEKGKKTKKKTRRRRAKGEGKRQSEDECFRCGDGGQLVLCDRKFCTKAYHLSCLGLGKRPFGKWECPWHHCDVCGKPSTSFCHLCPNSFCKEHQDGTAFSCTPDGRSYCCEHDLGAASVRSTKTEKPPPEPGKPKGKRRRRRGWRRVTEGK

- half-life [1]: 39.6 min
- MRT [2]: 31.9 min
- IC50 [5]: > 20 µM
- AUC at 24 h [7]: 150 ng·h/mL
- IC50 [8]: > 20 µM
- IC50 [9]: > 20 µM
- IC50 (RS4-11 [10]): 0.52 µM
- AUC at 24 h [12]: 204 ng·h/mL
- clearance [14]: 163 mL/min/kg
- IC50 [17]: > 20 µM
- IC50 [18]: 3.1 µM
- inhibition [19]: Active
SMILES: Cl.Nc1cccc2c(S(=O)(=O)NCc3ccccc3)cccc12
- viability at 5 µM (RS4-11 [3]): 2.19%
- inhibition in vivo at 25 mg/kg (RS4-11 [4]): 43.6%
- IC50 (KMS-11 [6]): 1.88 µM
- Activity (WSUDLCL2): Active
- Activity (Pfeiffer): Active
- Activity (KARPAS-422): Active
- Activity (RS4-11 [11]): Dose-Dependent Effect
- Activity (RS4-11 [13]): Dose-Dependent Effect
- viability at 5 µM (KMS-11 [15]): 58.7%
- viability at 10 µM (KMS-11 [16]): 50.4%
- Activity (OPM-2): Active
- Activity (Jurkat): Active
